Test results from ChEMBL document CHEMBL1124581, “Synthesis and hypolipidemic and antidiabetogenic activities of beta,beta,beta',beta'-tetrasubstituted, long-chain dioic acids” (J Med Chem, 1989).

Assays:
Rattus norvegicus [1] = species on record: Rattus norvegicus; assay: Percent of hypolipidemic activity in rats by evaluating the plasma cholesterol level at 0.1%(w/w) in diet for three days; assay type: functional
How it was run: (§1)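 Rats treated 3 days with 0.1% (w/w) analogue in diet. Plasma triacylglycerols and cholesterol (mg %) compared with untreated rats (mean ± SD, n = 3).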

Rattus norvegicus [2] = assay: In vivo percent inhibition of lipid synthesis, by incorporation of 3H20 into liver saponified fatty acids in rat, at 0.1%(w/w) in diet for three days; assay type: functional; settings: values are per cent of control
How it was run: (§2)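 Rats fed for 3 consecutive days a carbohydrate-rich fat-free diet containing analogue (0.1% w/w for core-substituted series; 0.25% w/w for chain-length homologues). 10 mCi 3H2O given ip; liver taken 1 h later. 3H2O incorporation into liver saponified fatty acids and 3-β-hydroxysterols is expressed as % of untreated rats (untreated n = 3 or 4, mean ± SD).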

Rattus norvegicus [3] = species on record: Rattus norvegicus; assay: Percent of hypolipidemic activity in rats by evaluating the plasma triacylglycerol level at 0.1%(w/w) in diet for three days; assay type: functional; how it was run: as §1
[4] = target: Peroxisomal bifunctional enzyme (Rattus norvegicus) (UniProt P07896); assay: Percent of liver peroxisomal enoyl-CoA hydratase activity in rats
Peroxisomal bifunctional enzyme (Rattus norvegicus), sequence (P07896 whole entry, looked up): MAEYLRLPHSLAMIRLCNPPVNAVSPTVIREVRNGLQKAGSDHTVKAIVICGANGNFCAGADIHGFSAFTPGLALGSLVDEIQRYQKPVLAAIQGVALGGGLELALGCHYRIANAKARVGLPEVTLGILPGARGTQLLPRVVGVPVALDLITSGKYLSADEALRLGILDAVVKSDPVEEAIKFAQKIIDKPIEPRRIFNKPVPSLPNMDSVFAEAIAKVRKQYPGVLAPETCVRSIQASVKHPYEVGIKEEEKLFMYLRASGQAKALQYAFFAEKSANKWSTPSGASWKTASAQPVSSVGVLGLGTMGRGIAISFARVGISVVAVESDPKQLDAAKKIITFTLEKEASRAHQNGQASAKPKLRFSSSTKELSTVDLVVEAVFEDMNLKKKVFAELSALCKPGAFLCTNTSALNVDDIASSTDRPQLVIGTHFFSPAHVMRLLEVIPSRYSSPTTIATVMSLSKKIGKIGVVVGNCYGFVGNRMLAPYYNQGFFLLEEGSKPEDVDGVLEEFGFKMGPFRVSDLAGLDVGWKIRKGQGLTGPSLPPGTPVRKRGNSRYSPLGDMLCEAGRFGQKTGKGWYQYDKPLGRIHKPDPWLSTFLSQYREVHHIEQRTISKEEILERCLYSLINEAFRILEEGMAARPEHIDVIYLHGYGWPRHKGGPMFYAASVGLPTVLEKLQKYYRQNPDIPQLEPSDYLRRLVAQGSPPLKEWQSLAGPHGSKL

Rattus norvegicus [5] = assay: In vivo lipid synthesis as percent of nontreated control by incorporation of 3H20 into 3-beta-hydroxysterols in rat, at 0.1%(w/w) in diet for three days
ATP-citrate synthase [6] = target: T1, ATP-citrate synthase (Rattus norvegicus, UniProt P16638); assay: Inhibition against ATP-citrate lyase in liver.; assay type: tissue-based
T1 sequence (P16638 whole entry): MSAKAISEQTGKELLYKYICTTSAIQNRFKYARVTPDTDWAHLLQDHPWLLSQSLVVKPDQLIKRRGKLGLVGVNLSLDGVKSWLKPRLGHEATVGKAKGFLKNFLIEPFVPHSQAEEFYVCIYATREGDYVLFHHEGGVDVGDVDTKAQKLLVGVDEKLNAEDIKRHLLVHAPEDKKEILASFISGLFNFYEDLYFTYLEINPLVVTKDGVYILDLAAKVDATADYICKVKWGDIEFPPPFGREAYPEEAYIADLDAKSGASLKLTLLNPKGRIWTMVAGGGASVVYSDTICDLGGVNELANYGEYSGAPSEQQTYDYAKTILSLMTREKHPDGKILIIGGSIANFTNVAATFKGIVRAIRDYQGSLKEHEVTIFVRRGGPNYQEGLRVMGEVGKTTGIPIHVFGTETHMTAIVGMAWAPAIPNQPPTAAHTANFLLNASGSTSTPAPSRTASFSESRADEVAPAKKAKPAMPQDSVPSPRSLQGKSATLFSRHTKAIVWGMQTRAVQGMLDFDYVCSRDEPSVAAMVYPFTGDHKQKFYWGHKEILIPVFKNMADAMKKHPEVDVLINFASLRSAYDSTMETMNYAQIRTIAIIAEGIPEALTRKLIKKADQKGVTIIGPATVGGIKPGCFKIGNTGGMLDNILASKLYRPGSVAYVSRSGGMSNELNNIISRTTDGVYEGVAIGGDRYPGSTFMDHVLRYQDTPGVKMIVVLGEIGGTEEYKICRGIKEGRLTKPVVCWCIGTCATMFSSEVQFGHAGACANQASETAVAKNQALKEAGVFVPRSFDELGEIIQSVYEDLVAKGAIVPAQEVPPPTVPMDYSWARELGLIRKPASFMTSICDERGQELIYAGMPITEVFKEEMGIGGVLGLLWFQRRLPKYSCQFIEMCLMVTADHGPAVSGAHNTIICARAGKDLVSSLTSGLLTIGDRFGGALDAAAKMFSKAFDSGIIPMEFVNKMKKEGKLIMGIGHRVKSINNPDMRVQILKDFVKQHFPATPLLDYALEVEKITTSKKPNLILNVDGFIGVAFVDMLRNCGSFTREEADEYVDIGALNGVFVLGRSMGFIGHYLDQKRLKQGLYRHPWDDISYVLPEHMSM
How it was run: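 Liver ATP-citrate lyase activity was followed across varying inhibitor concentrations, and Ki was derived from a Dixon plot. The methods otherwise refer to an earlier report.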

Rattus norvegicus [7] = assay: Hypolipidemic activity in rats by evaluating the plasma triacylglycerol level at a dose of 10 mg/kg for seven days; assay type: functional
How it was run: (§3)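 Male Lewis rats, 150–180 g, fed standard chow ad libitum. Compound given orally as a suspension in 1% aqueous tylose; controls received vehicle. Blood taken from the retrobulbar venous plexus 3 h after dosing. Plasma cholesterol and triacylglycerols measured spectrophotometrically with enzymatic kits.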

Rattus norvegicus [8] = assay: Hypolipidemic activity in rats by evaluating the plasma cholesterol level at a dose of 10 mg/kg for seven days; assay type: functional; how it was run: as §3
Rattus norvegicus [9] = species on record: Rattus norvegicus; assay: Inhibition of lipid synthesis, by incorporation of 3H20 into 3-beta-hydroxysterols in cultured rat hepatocytes; assay type: functional; settings: Hepatocyte, read-out: I50
How it was run: (§4)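 Cultured rat hepatocytes incubated with varying concentrations of homologue. 3H2O incorporation into saponified fatty acids and 3-β-hydroxysterols measured. I50 = concentration (mM) giving 50% inhibition.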

Rattus norvegicus [10] = species on record: Rattus norvegicus; assay: Inhibition of lipid synthesis, by incorporation of 3H20 into saponified fatty acids in cultured rat hepatocytes; assay type: functional; settings: Hepatocyte, read-out: I50; how it was run: as §4
Rattus norvegicus [11] = species on record: Rattus norvegicus; assay: Percent inhibition of lipid synthesis by incorporation of 3H20 into saponified fatty acids in rat; assay type: functional; set-up: concentration or dose not given beside the values; how it was run: as §2
[12] = target: Peroxisomal bifunctional enzyme (Rattus norvegicus) (UniProt P07896); assay: Liver peroxisomal enoyl-CoA hydratase activity in rats
Rattus norvegicus [13] = species on record: Rattus norvegicus; assay: Hypolipidemic activity in rats by evaluating the plasma cholesterol level at 0.1%(w/w) in diet for three days
ATP-citrate synthase [14] = target: T1, ATP-citrate synthase; assay: Inhibition against ATP-citrate lyase in rat liver; assay type: tissue-based
How it was run: (§5)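 Liver citrate lyase activity measured across varying concentrations of homologue. Ki (mM) determined from a Dixon plot.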

ATP-citrate synthase [15] = target: T1, ATP-citrate synthase; assay: Inhibition against ATP-citrate lyase in rat liver.; how it was run: as §5
ATP-citrate synthase [16] = target: T1, ATP-citrate synthase; assay: Inhibition against ATP-citrate lyase in liver; assay type: tissue-based; how it was run: as §5
[17] = target: Enoyl-CoA hydratase (Rattus norvegicus) (UniProt P07896); assay: Liver peroxisomal enoyl-CoA hydratase activity in rats, at 0.00(w/w) in diet
Enoyl-CoA hydratase (Rattus norvegicus), sequence (P07896 whole entry): as the sequence (P07896 whole entry, looked up) above
How it was run: (§6)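 Hebrew University strain rats, 140–160 g, starved 48 h, then pair-refed for 3 consecutive nights a 15-g meal of high-carbohydrate fat-free powdered diet, with or without analogue mixed into the diet at the stated % (w/w). The morning after the last meal, 10 mCi 3H2O in saline given ip; rats killed 1 h later. Readouts: liver lipid 3H2O incorporation, plasma lipids, peroxisomal enoyl-CoA hydratase, CN-insensitive palmitoyl-CoA oxidation. Mean ± SD, n = 4.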

[18] = target: Enoyl-CoA hydratase (Rattus norvegicus) (UniProt P07896); assay: Liver peroxisomal palmitoyl-CoA oxidation activity in rats, at 0.00(w/w) in diet; how it was run: as §6
[19] = target: Enoyl-CoA hydratase (Rattus norvegicus) (UniProt P07896); assay: Liver peroxisomal palmitoyl-CoA oxidation activity in rats, at 0.15(w/w) in diet; how it was run: as §6
[20] = target: Enoyl-CoA hydratase (Rattus norvegicus) (UniProt P07896); assay: Liver peroxisomal palmitoyl-CoA oxidation activity in rats, at 0.30(w/w) in diet; how it was run: as §6
Rattus norvegicus [21] = species on record: Rattus norvegicus; assay: Inhibition of lipid synthesis, evaluated by incorporation of 3H20 at 0.00(w/w) into liver cholesterol in rat; assay type: functional
Rattus norvegicus [22] = species on record: Rattus norvegicus; assay: Inhibition of lipid synthesis, evaluated by incorporation of 3H20 at 0.00(w/w) into liver saponified fatty acids in rat; assay type: functional
Rattus norvegicus [23] = species on record: Rattus norvegicus; assay: Inhibition of lipid synthesis, evaluated by incorporation of 3H20 at 0.15(w/w) into liver cholesterol in rat; assay type: functional
Rattus norvegicus [24] = species on record: Rattus norvegicus; assay: Inhibition of lipid synthesis, evaluated by incorporation of 3H20 at 0.30(w/w) into liver cholesterol in rat; assay type: functional
Rattus norvegicus [25] = species on record: Rattus norvegicus; assay: Inhibition of lipid synthesis, evaluated by incorporation of 3H20 at 0.30(w/w) into liver saponified fatty acids in rat; assay type: functional
Rattus norvegicus [26] = species on record: Rattus norvegicus; assay: Hypolipidemic activity in rats by evaluating the plasma cholesterol level at 0.00 dose (% w/w) in diet; assay type: functional; how it was run: as §6
Rattus norvegicus [27] = species on record: Rattus norvegicus; assay: Hypolipidemic activity in rats by evaluating the plasma cholesterol level at 0.15 dose (% w/w) in diet; assay type: functional; how it was run: as §6
Rattus norvegicus [28] = species on record: Rattus norvegicus; assay: Hypolipidemic activity in rats by evaluating the plasma cholesterol level at 0.30 dose (% w/w) in diet; assay type: functional; how it was run: as §6
Rattus norvegicus [29] = species on record: Rattus norvegicus; assay: Hypolipidemic activity in rats by evaluating the plasma triacylglycerol level at 0.00 (% w/w)in diet; assay type: functional; how it was run: as §6
Rattus norvegicus [30] = species on record: Rattus norvegicus; assay: Hypolipidemic activity in rats by evaluating the plasma triacylglycerol level at 0.15 (% w/w)in diet; assay type: functional; how it was run: as §6
Rattus norvegicus [31] = species on record: Rattus norvegicus; assay: Hypolipidemic activity in rats by evaluating the plasma triacylglycerol level at 0.30 (% w/w)in diet; assay type: functional; how it was run: as §6

Compound	residual activity (Rattus norvegicus [2])	Activity (Rattus norvegicus [3])	Activity (uM min-1 mg-1) [4]	Incorporation (Rattus norvegicus [5])	Hypolipidemic activity (Rattus norvegicus [7])	Activity (mg) (Rattus norvegicus [8])	IC50 (Rattus norvegicus [9])	IC50 (Rattus norvegicus [10])	Fatty acid synthesis (% of untreated control) (Rattus norvegicus [11])	Activity (uM min-1 mg-1) [12]	further results
CC(C)(CCCc1ccc(CCCC(C)(C)CC(=O)O)cc1)CC(=O)O	63%	84%	12	65%							Activity (Rattus norvegicus [1]): 36%
CC(C)(CCCCCCCCCCC(C)(C)CC(=O)O)CC(=O)O	48%	49%	10.7	40%	111%	58%	80 µM	80 µM	29%	31	Ki (ATP-citrate synthase [6]): 16 µM; Plasma cholesterol (Rattus norvegicus [13]): 32 mg %
CC(C)(CCCCCCC(C)(C)CC(=O)O)CC(=O)O							200 µM	300 µM	80%	7.5	Ki (ATP-citrate synthase [14]): 310 µM
CC(C)(CCCCCCCCC(C)(C)CC(=O)O)CC(=O)O					126%	70%	100 µM	100 µM	66%	16.3	Ki (ATP-citrate synthase [15]): 56 µM
CC(C)(CCCCCCCCCCCCC(C)(C)CC(=O)O)CC(=O)O					130%	73%	150 µM	150 µM	48%	17.5	Ki (ATP-citrate synthase [16]): 46 µM
CC(C)(C/C=C/c1ccc(/C=C/CC(C)(C)CC(=O)O)cc1)CC(=O)O	57%	41%	18.6	57%							Activity (Rattus norvegicus [1]): 28%
CC(C)(C/C=C\c1ccc(/C=C\CC(C)(C)CC(=O)O)cc1)CC(=O)O	72%	98%	4.5	97%							Activity (Rattus norvegicus [1]): 47%
O=C(O)CC(CCCCCCCCCCC(CC(=O)O)(c1ccccc1)c1ccccc1)(c1ccccc1)c1ccccc1											Activity (umol/mg.of protein. min) (µmol/mg protein/min) [17]: 0.45; Activity (nmol/mg.of protein. min) (nmol/mg protein/min) [18]: 4.8; Activity (nmol/mg.of protein. min) (nmol/mg protein/min) [19]: 4.4; Activity (nmol/mg.of protein. min) (nmol/mg protein/min) [20]: 7.2; Activity (umol/g.of liver 75.min) (Rattus norvegicus [21]): 3.9 µmol/g liver/75 min; Activity (umol/g.of liver 75.min) (Rattus norvegicus [22]): 118 µmol/g liver/75 min; Activity (umol/g.of liver 75.min) (Rattus norvegicus [23]): 4.3 µmol/g liver/75 min; Activity (umol/g.of liver 75.min) (Rattus norvegicus [24]): 3.4 µmol/g liver/75 min; Activity (umol/g.of liver 75.min) (Rattus norvegicus [25]): 123 µmol/g liver/75 min; Activity (mg) (Rattus norvegicus [26]): 70.5%; Activity (mg) (Rattus norvegicus [27]): 70%; Activity (mg) (Rattus norvegicus [28]): 58%; Activity (mg) (Rattus norvegicus [29]): 131%; Activity (mg) (Rattus norvegicus [30]): 127%; Activity (mg) (Rattus norvegicus [31]): 101%
CC(C)(CCCCCCCCCCCCCCCCC(C)(C)CC(=O)O)CC(=O)O							400 µM	400 µM	158%	3.5	Ki (ATP-citrate synthase [16]): 320 µM
CC(C)(CCCCCCCCCCCC(C)(C)CC(=O)O)CC(=O)O					113%	73%					
CC(C)(CCCCCCCCCC(C)(C)CC(=O)O)CC(=O)O					112%	72%					
CC(C)(CCCCCCCCCCCCCCC(C)(C)CC(=O)O)CC(=O)O							300 µM	300 µM	113%	5	Ki (ATP-citrate synthase [16]): 260 µM
CC(C)(C/C=C\c1ccc(/C=C/CC(C)(C)CC(=O)O)cc1)CC(=O)O	50%	25%	10.5	37%							Activity (Rattus norvegicus [1]): 37%
CC(C)(CCCC1CCC(CCCC(C)(C)CC(=O)O)CC1)CC(=O)O (stereo not given)	79%	63%	14	71%							Plasma cholesterol (Rattus norvegicus [13]): 42 mg %
